Source: ChEMBL document CHEMBL1140626, “Quantitative structure-activity relationship of peptides binding to the class II major histocompatibility complex molecule Aq associated with autoimmune arthritis” (J Med Chem, 2007)

Columns and labels:
Format in all cases: cell-based
[1] = Displacement of biotinylated CLIP peptide from H-2Aq expressed in M12Q 14-7 cells at 250 uM
Method in brief: (§1)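 Competition binding on M12Q 14-7 cells transfected with H-2Aq. Test peptide (seven levels, 750 to 1 µM) co-incubated 2.5 h at 37 °C with biotinylated CLIP at 5 µM. After washing, cells were stained with streptavidin-PE and read by flow cytometry. % inhibition was taken from gated mean fluorescence against the no-inhibitor control, after subtracting the no-CLIP background. Duplicates, repeated once; duplicate averages were used.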

[2] = Displacement of biotinylated CLIP peptide from H-2Aq expressed in M12Q 14-7 cells at 83 uM; method in brief: as §1
[3] = Displacement of biotinylated CLIP peptide from H-2Aq expressed in M12Q 14-7 cells at 28 uM; method in brief: as §1

Ac-ITMFKMDRK-NH2
inhibition [1]: 62% | inhibition [2]: 46% | inhibition [3]: 26%

Ac-IAMFKSVNK-NH2
inhibition [1]: 50% | inhibition [2]: 32% | inhibition [3]: 19%

Ac-IMTFKMYVK-NH2
inhibition [1]: 48% | inhibition [2]: 40% | inhibition [3]: 13%

Ac-IVSFKAYRK-NH2
inhibition [1]: 51% | inhibition [2]: 61% | inhibition [3]: 49%

Ac-IMMFKVRRK-NH2
inhibition [1]: 74% | inhibition [2]: 52% | inhibition [3]: 36%

Ac-IMMFKMSDK-NH2
inhibition [1]: 30% | inhibition [2]: 17% | inhibition [3]: 4%

Ac-IAAFKADSK-NH2
inhibition [1]: 53% | inhibition [2]: 36% | inhibition [3]: 31%

Ac-IMSFKTRDK-NH2
inhibition [1]: 54% | inhibition [2]: 27% | inhibition [3]: 15%

Ac-ITMFKVVYK-NH2
inhibition [1]: 59% | inhibition [2]: 50% | inhibition [3]: 35%

Ac-ITTFKSSSK-NH2
inhibition [1]: 20% | inhibition [2]: 6% | inhibition [3]: 6%

Ac-ISTFKARVK-NH2
inhibition [1]: 74% | inhibition [2]: 58% | inhibition [3]: 39%

Ac-IAMFKMRSK-NH2
inhibition [1]: 78% | inhibition [2]: 63% | inhibition [3]: 40%

Ac-IMMFKTDVK-NH2
inhibition [1]: 16% | inhibition [2]: 24% | inhibition [3]: 10%

Ac-ITSFKMRYK-NH2
inhibition [1]: 80% | inhibition [2]: 69% | inhibition [3]: 50%

Ac-IMTFKAVYK-NH2
inhibition [1]: 72% | inhibition [2]: 59% | inhibition [3]: 47%

Ac-IATFKTYYK-NH2
inhibition [1]: 70% | inhibition [2]: 58% | inhibition [3]: 38%

Ac-IVAFKTVVK-NH2
inhibition [1]: 41% | inhibition [2]: 27% | inhibition [3]: 22%

Ac-ISAFKTNRK-NH2
inhibition [1]: 84% | inhibition [2]: 61% | inhibition [3]: 42%

Ac-IAVFKMVRK-NH2
inhibition [1]: 70% | inhibition [2]: 59% | inhibition [3]: 42%
